From ChEMBL document CHEMBL5316332 (J Med Chem, 2023)
Active and inactive are the calls of the source. No cut-off for these calls is given here.

How the values were obtained:
[1] = molecular target: T1, Bone morphogenetic protein receptor type-2 (Homo sapiens) (UniProt Q13873); assay: (§1) Inhibition of recombinant C-terminal 6His-tagged human BMPR2 (188 to 517 residues) expressed in Escherichia coli Rosetta assessed as apparent inhibition constant using ATP as substrate incubated for 30 mins by Morrison plot analysis
T1 sequence (whole entry): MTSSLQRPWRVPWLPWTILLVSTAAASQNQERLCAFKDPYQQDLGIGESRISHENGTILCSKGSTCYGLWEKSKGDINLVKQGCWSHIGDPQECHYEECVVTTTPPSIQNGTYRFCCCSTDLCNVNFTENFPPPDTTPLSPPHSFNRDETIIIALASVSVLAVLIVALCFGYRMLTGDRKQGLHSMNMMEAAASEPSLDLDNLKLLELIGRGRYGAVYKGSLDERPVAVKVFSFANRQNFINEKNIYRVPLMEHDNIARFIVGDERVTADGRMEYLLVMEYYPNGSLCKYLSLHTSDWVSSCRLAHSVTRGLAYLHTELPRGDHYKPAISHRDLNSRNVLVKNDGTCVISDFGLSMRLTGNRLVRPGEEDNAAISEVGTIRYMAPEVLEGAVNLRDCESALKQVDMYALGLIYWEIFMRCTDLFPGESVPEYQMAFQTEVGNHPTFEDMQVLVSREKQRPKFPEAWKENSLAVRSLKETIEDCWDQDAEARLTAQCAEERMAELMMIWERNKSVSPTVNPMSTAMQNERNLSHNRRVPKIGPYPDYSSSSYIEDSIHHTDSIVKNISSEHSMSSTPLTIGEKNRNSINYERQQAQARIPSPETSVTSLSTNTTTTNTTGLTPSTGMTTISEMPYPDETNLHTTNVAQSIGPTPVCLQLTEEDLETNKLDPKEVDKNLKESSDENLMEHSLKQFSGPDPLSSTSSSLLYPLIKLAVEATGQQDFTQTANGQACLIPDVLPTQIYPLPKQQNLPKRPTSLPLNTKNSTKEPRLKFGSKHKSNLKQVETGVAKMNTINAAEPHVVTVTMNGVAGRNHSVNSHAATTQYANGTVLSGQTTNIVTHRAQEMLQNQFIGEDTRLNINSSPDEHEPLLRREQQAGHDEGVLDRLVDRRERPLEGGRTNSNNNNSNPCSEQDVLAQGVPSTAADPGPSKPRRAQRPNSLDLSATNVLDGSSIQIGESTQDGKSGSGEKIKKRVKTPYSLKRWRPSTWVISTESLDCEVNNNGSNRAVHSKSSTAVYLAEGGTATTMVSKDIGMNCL
Outline: (§2)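 Purified His-tagged BMPR2 kinase domain with no peptide substrate (intrinsic ATPase). 10 μM ATP, 0.02% Tween-20, kinase buffer, 50 μL, enzyme level optimized for initial-velocity conditions. 30 min at 30 °C. Leftover ATP read by Kinase-Glo luminescence, with no-kinase controls. Kiapp from a modified Morrison equation fitted to normalized fractional activity, assuming no specific inhibition mode.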

[2] = molecular target: T2, Bone morphogenetic protein receptor type-2 (Homo sapiens, UniProt Q13873); assay: as §1; details: read-out: Ki(app); outline: as §2
T2 sequence (Q13873 whole entry): T1 sequence (whole entry)

[3] = Metabolic stability in human liver microsomes assessed as intrinsic clearance per mg of protein at 2 uM and mesured upto 60 mins in presence of NADPH by UHPLC-MS analysis; assay type: ADME, Microsome; details: for microsomal intrinsic clearance: microsomes, 1 h, 2 µM
[4] = Metabolic stability in mouse liver microsomes assessed as half life at 2 uM and mesured upto 60 mins in presence of NADPH by UHPLC-MS analysis; assay type: ADME, Microsome; details: for t1/2: microsomes, 1 h, 2 µM
[5] = Metabolic stability in mouse liver microsomes assessed as intrinsic clearance per mg of protein at 2 uM and mesured upto 60 mins in presence of NADPH by UHPLC-MS analysis; assay type: ADME, Microsome; details: for microsomal intrinsic clearance: microsomes, 1 h, 2 µM
[6] = Metabolic stability in human liver microsomes assessed as half life at 2 uM and mesured upto 60 mins in presence of NADPH by UHPLC-MS analysis; assay type: ADME, Microsome; details: for t1/2: microsomes, 1 h, 2 µM
HEK293T [7] = assay: Inhibition of BMP signalling pathway in BMP2-stimulated human HEK293T cells assessed as decrease in SMAD1 phosphorylation at 25 uM preincubated for 30 mins followed by BMP2 stimulation and measured after 15 mins by Western blot analysis; assay type: cell-based; details: time 45.0 min
Outline: (§3)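 HEK293T cells, 3 × 10^5 per well, starved overnight in DMEM with 2 mM glycine and 2% heat-inactivated FBS. Pretreated 30 min with inhibitor, then 5 ng/mL BMP2 for 15 min. Lysed in M-PER with protease inhibitors. Western blot for pSMAD1/5, SMAD1, SMAD5 and GAPDH, quantified by densitometry.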

HEK293T [8] = assay: Inhibition of BMP signalling pathway in BMP2-stimulated human HEK293T cells assessed as decrease in SMAD5 phosphorylation at 25 uM preincubated for 30 mins followed by BMP2 stimulation and measured after 15 mins by Western blot analysis; assay type: cell-based; details: time 45.0 min; outline: as §3
[9] = Inhibition of BMP signalling pathway in BMP2-stimulated human HEK293T cells expressing BRE and luciferase reporter assessed as inhibition of luciferase transactivation by measuring BRE-reporter activity preincubated for 30 mins followed by BMP2 stimulation and measured after 6 hrs by Bright-GLO mediated luciferase assay; assay type: cell-based; details: HEK-293T
Outline: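 293T cells stably carrying a BMP-responsive-element luciferase reporter, 2 × 10^4 per well, attached overnight in phenol-red-free DMEM with 2 mM glycine and 2% heat-inactivated FBS. Pretreated 30 min with inhibitor, then 5 ng/mL BMP2 for 6 h. Bright-Glo luminescence read; IC50 by nonlinear regression.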

HUVEC [10] = assay: Inhibition of BMP signalling pathway in BMP9-stimulated human HUVEC cells assessed as decrease in SMAD5 phosphorylation at 25 uM preincubated for 30 mins followed by BMP2 stimulation and measured after 15 mins by Western blot analysis; assay type: cell-based; details: time 45.0 min
Outline: (§4)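 HUVECs, about 3 × 10^5 per well, starved overnight in Kaighn's F-12 with 0.5% FBS and 30 μg/mL endothelial cell growth supplement. Pretreated 30 min with inhibitor, then stimulated with 0.5 ng/mL BMP9. Lysed in M-PER with protease and phosphatase inhibitors. Western blot for pSMAD1/5, SMAD1 and SMAD5, quantified by densitometry.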

HUVEC [11] = assay: Inhibition of BMP signalling pathway in BMP9-stimulated human HUVEC cells assessed as decrease in SMAD1 phosphorylation at 25 uM preincubated for 30 mins followed by BMP2 stimulation and measured after 15 mins by Western blot analysis; assay type: cell-based; details: time 45.0 min; outline: as §4
Activin receptor type-2B = Activin receptor type-2B (Homo sapiens, UniProt Q13705); assay: Inhibition of ACVR2B (unknown origin) by LanthaScreen TR-FRET assay
Chain of Activin receptor type-2B (Q13705 whole entry): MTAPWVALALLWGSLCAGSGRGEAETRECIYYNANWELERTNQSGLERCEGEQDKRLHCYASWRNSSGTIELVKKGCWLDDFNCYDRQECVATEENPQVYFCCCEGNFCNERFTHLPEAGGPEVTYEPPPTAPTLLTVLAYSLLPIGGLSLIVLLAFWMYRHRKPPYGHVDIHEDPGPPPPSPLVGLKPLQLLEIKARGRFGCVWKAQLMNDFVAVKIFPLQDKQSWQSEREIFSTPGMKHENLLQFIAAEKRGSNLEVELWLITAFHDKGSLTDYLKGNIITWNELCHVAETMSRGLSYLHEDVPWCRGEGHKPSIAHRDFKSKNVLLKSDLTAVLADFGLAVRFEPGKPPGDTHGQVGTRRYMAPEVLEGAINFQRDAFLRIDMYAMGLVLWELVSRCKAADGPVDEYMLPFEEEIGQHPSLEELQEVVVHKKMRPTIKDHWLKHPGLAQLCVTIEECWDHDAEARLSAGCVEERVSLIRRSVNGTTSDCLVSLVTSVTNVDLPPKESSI
Outline: (§5)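 Outsourced SelectScreen profiling using a LanthaScreen TR-FRET binding format, in which a tight-binding tracer is displaced from the kinase.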

[12] = molecular target: Receptor-interacting serine/threonine-protein kinase 2 (Homo sapiens, UniProt O43353); assay: Inhibition of RIPK2 (unknown origin) incubated for 30 mins in presence of [gamma33P]ATP by microplate reader analysis
Chain of Receptor-interacting serine/threonine-protein kinase 2 (O43353 whole entry): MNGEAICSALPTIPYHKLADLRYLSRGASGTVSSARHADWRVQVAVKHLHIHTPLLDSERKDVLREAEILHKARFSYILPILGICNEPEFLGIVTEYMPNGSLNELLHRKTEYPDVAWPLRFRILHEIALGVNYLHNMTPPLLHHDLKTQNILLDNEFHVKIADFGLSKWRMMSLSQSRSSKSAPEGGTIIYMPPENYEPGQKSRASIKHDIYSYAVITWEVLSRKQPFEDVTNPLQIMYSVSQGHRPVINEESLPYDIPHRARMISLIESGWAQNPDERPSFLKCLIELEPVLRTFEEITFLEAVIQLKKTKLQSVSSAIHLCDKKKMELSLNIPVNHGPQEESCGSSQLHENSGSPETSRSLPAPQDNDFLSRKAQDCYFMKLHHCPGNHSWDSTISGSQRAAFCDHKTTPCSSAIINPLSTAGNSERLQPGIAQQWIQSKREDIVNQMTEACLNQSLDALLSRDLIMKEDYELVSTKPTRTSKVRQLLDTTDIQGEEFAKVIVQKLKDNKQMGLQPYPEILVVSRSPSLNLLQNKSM

Activin receptor type-2A = Activin receptor type-2A (Homo sapiens, UniProt P27037); assay: Inhibition of ACVR2A (unknown origin) by LanthaScreen TR-FRET assay; outline: as §5
Chain of Activin receptor type-2A (P27037 whole entry): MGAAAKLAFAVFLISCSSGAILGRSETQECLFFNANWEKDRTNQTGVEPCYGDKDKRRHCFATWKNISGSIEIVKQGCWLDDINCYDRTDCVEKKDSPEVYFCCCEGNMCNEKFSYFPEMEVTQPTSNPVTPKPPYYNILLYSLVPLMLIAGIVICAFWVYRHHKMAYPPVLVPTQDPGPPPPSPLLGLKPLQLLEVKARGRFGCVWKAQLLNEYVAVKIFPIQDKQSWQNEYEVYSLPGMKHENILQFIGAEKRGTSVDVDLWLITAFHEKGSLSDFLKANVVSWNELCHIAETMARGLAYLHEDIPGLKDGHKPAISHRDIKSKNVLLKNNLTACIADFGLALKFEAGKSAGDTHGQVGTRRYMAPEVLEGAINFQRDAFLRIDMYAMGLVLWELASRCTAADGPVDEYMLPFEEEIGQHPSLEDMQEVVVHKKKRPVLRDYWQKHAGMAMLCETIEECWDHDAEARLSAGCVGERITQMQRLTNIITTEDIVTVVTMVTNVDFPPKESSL

TGF-beta receptor type-2 = TGF-beta receptor type-2 (Homo sapiens, UniProt P37173); assay: Inhibition of TGFBR2 (unknown origin) by LanthaScreen TR-FRET assay; outline: as §5
Chain of TGF-beta receptor type-2 (P37173 whole entry): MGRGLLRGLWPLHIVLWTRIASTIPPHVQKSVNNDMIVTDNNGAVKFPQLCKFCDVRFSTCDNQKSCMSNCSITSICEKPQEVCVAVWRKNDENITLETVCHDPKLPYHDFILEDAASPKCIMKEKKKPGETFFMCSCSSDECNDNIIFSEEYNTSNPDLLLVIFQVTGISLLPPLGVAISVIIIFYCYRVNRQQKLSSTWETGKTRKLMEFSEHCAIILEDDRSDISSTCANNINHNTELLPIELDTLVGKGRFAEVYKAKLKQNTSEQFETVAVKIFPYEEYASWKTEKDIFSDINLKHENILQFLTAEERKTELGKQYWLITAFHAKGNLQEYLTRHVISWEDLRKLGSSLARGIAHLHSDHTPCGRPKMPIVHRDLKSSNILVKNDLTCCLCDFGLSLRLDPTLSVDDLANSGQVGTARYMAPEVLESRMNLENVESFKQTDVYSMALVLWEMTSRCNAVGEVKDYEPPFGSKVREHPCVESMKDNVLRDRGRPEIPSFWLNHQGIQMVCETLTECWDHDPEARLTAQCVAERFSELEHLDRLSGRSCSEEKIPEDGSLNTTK

[13] = liver microsomes, read-out: CLH

**Q.** Which inhibition [1] does the source give for `NS(=O)(=O)c1cccc(Nc2ncc(C(F)(F)F)c(N3CCN(c4ccccc4)C(=O)C3)n2)c1` here?
**A.** inactive

**Q.** For `COc1cnc(Nc2cccc(S(N)(=O)=O)c2)nc1N1CCN(c2ccccc2)CC12CC2`, which Ki [2] is on record?
**A.** 0.22 µM

**Q.** Which Ki [2] does the source give for `COc1cnc(Nc2cccc(S(N)(=O)=O)c2)nc1N1CC2CCC1CN2c1ccccc1` (stereo not drawn) here?
**A.** 0.31 µM

**Q.** What does the source list for `COc1cnc(Nc2cccc(S(N)(=O)=O)c2)nc1N1CCN(c2ccccc2)CC1C` (stereo not drawn)?
**A.** microsomal intrinsic clearance [3]: 18 µL/min/mg; t1/2 [4]: 6 min; microsomal intrinsic clearance [5]: 233 µL/min/mg; Ki [2]: 0.088 µM; t1/2 [6]: 79 min

**Q.** With `NS(=O)(=O)c1cccc(Nc2ncc(F)c(N3CCN(c4ccccc4)C(=O)C3)n2)c1` as the molecule, how does the Ki [2] read?
**A.** 0.236 µM

**Q.** For `COc1cnc(Nc2cccc(S(N)(=O)=O)c2)nc1N1CCN(c2ccccc2)C(C)C1` (stereo not drawn), which microsomal intrinsic clearance [3] is on record?
**A.** 23 µL/min/mg

**Q.** And the t1/2 [4]?
**A.** 6 min

**Q.** What about the microsomal intrinsic clearance [5] of the same molecule?
**A.** 220 µL/min/mg

**Q.** What about the Ki [2] of the same molecule?
**A.** 0.118 µM

**Q.** And the t1/2 [6]?
**A.** 60 min

**Q.** For `COc1cnc(Nc2ccccc2)nc1N1CCN(c2ccccc2)CC1`, which inhibition [1] is on record?
**A.** inactive

**Q.** With `NS(=O)(=O)c1cccc(Nc2ncc(OC(F)F)c(N3CCN(c4ccccc4)C(=O)C3)n2)c1` as the molecule, how does the Ki [2] read?
**A.** > 0.2 µM

**Q.** Which Ki [2] does the source give for `CNC(=O)[C@@H]1CC[C@@H](n2c(-c3ccc4cnccc4c3)nc3ccc(C(=O)NCc4ccccc4)cc32)C1` here?
**A.** 0.039 µM

**Q.** Which results are given for `CCOc1cnc(Nc2cccc(S(N)(=O)=O)c2)nc1N1CCN(c2ccccc2)C(=O)C1`?
**A.** microsomal intrinsic clearance [3]: 19 µL/min/mg; t1/2 [4]: 18 min; microsomal intrinsic clearance [5]: 79 µL/min/mg; Ki [2]: 0.005 µM; t1/2 [6]: 73 min

**Q.** For `COc1cnc(Nc2cccc(S(N)(=O)=O)c2)nc1N1CC2CC1CN2c1ccccc1` (stereo not drawn), which Ki [2] is on record?
**A.** 0.93 µM

**Q.** What does the source list for `COc1cnc(Nc2cccc(S(N)(=O)=O)c2)nc1N1CC(F)(c2ccccc2)C1`?
**A.** microsomal intrinsic clearance [3]: 8 µL/min/mg; t1/2 [4]: 21 min; microsomal intrinsic clearance [5]: 65 µL/min/mg; Ki [2]: 0.018 µM; t1/2 [6]: 170 min

**Q.** With `COc1cnc(Nc2cccc(S(N)(=O)=O)c2)nc1N1CCN(c2ccccc2)CC1` as the molecule, how does the microsomal intrinsic clearance [3] read?
**A.** 18 µL/min/mg

**Q.** And the inhibition (HEK293T [7])?
**A.** Active

**Q.** What about the inhibition (HEK293T [8]) of the same molecule?
**A.** Active

**Q.** What about the t1/2 [4] of the same molecule?
**A.** 12 min

**Q.** And the microsomal intrinsic clearance [5]?
**A.** 120 µL/min/mg

**Q.** What about the Ki [2] of the same molecule?
**A.** 0.04 µM

**Q.** And the t1/2 [6]?
**A.** 77 min

**Q.** What about the IC50 [9] of the same molecule?
**A.** 8.72 µM

**Q.** What about the inhibition (HUVEC [10]) of the same molecule?
**A.** Active

**Q.** And the inhibition (HUVEC [11])?
**A.** Active

**Q.** For `CC(C)Oc1cnc(Nc2cccc(S(N)(=O)=O)c2)nc1N1CCN(c2ccccc2)C(=O)C1`, which Ki [2] is on record?
**A.** > 0.2 µM

**Q.** For `Cc1nnc2n1-c1ccc(Cl)cc1C(c1ccccc1)=NC2` [ALPRAZOLAM], which t1/2 [4] is on record?
**A.** 258 min

**Q.** And the microsomal CLint at 2 µM [5, 13]?
**A.** 5 µL/min/mg

**Q.** What about the t1/2 [6] of the same molecule?
**A.** 620 min

**Q.** Which Ki [2] does the source give for `CNC(=O)c1ccc2nc(-c3ccc4cnccc4c3)n([C@@H]3CC[C@@H](C(=O)NC)C3)c2c1` here?
**A.** > 1 µM

**Q.** Which Ki [2] does the source give for `CNC(=O)[C@@H]1CC[C@@H](n2c(-c3cccc(Cl)c3)nc3ccc(C(=O)NCc4cccc(C(N)=O)c4)cc32)C1` here?
**A.** > 1 µM

**Q.** Which results are given for `Cn1c(-c2ccc3cnccc3c2)nc2ccc(C(=O)NCc3cccc(C(N)=O)c3)cc21`?
**A.** microsomal intrinsic clearance [3]: 20 µL/min/mg; t1/2 [4]: 14 min; microsomal intrinsic clearance [5]: 99 µL/min/mg; Ki [2]: 0.022 µM; t1/2 [6]: 69 min; IC50 [9]: 29.8 µM

**Q.** What does the source list for `COc1cnc(Nc2cccc(S(N)(=O)=O)c2)nc1N1CCN(c2ccccn2)CC1`?
**A.** microsomal intrinsic clearance at 2 µM [3, 13]: 32 µL/min/mg; half-life at 2 µM ([4]; liver microsomes): 9 min; microsomal intrinsic clearance at 2 µM [5, 13]: 159 µL/min/mg; half-life at 2 µM ([6]; liver microsomes): 43 min

**Q.** For `COc1cnc(Nc2cccc(S(N)(=O)=O)c2)nc1N1CCN(c2ccccc2)CC1C(F)(F)F` (stereo not drawn), which Ki [2] is on record?
**A.** 0.43 µM

**Q.** What does the source list for `c1ccc2c(-c3cnn4cc(-c5ccc(N6CCNCC6)cc5)cnc34)ccnc2c1`?
**A.** IC50 (Activin receptor type-2B): 0.0093 µM; IC50 [12]: 0.025 µM; inhibition (HEK293T [7]): Active; inhibition (HEK293T [8]): Active; IC50 [9]: 0.082 µM; IC50 (Activin receptor type-2A): 0.0093 µM; IC50 (TGF-beta receptor type-2): 0.0042 µM; inhibition (HUVEC [10]): Active; inhibition (HUVEC [11]): Active

**Q.** Which Ki [2] does the source give for `COc1cnc(Nc2cccc(S(N)(=O)=O)c2)nc1N1CC2CCC(C1)N2c1ccccc1` here?
**A.** 0.22 µM

**Q.** With `CNC(=O)[C@@H]1CC[C@@H](n2c(-c3cc(Cl)cc(Cl)c3)nc3ccc(C(=O)NCc4cccc(C(N)=O)c4)cc32)C1` as the molecule, how does the Ki [2] read?
**A.** > 1 µM

**Q.** For `Cc1sc2c(c1C)C(c1ccc(Cl)cc1)=N[C@@H](CC(=O)OC(C)(C)C)c1nnc(C)n1-2`, which t1/2 [6] is on record?
**A.** 14 min

**Q.** Which Ki [2] does the source give for `COc1cnc(Nc2cccc(S(N)(=O)=O)c2)nc1N1CCNCC1` here?
**A.** 0.25 µM
